These results are taken from ChEMBL document CHEMBL2346534, “Design, synthesis and in vitro anti-proliferative activity of 4,6-quinazolinediamines as potent EGFR-TK inhibitors” (Eur J Med Chem, 2013).

A value given as a limit tells only on which side of the number the result lay.

Common to all, as to format: functional
For one experiment, the system named is OVCAR-3. The experiment can be described thus: Cytotoxicity against human OVCAR3 cells after 48 hrs by SRB assay. To be noted: OVCAR-3, 48 h. The method, boiled down:
(§1)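 NCI 60-panel five-dose screen. Cells in RPMI 1640 with 5% FBS and 2 mM L-glutamine are plated at 5000–40,000 cells/well by doubling time and preincubated 24 h at 37 °C in 5% CO2. Drug in DMSO is tested at 0.01, 0.1, 1, 10 and 100 μM for 48 h. Cells are TCA-fixed, stained with SRB and read at 515 nm. GI50 is the concentration giving 50% reduction in net protein increase relative to time-zero and control plates.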

In another experiment the test system is UACC-257. The experiment can be described thus: Cytotoxicity against human UACC257 cells after 48 hrs by SRB assay. To be noted: UACC-257, 48 h. The method, boiled down: (§2)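 NCI 60 five-dose screen. Cells in RPMI 1640 with 5% FBS and 2 mM L-glutamine, plated at 5000–40,000 cells/well by doubling time, pre-incubated 24 h at 37 °C, 5% CO2. Time-zero plates TCA-fixed at drug addition. Final concentrations 0.01, 0.1, 1, 10 and 100 µM (DMSO stock), 48 h exposure. TCA fixation, 0.4% SRB stain, absorbance 515 nm. GI50 from [(Ti−Tz)/(C−Tz)]×100 = 50.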
Background: The SRB assay estimates cell density from bound dye.

The subject of the next experiment is UACC-62. The experiment can be described thus: Cytotoxicity against human UACC62 cells after 48 hrs by SRB assay. To be noted: UACC-62, 48 h. The procedure, abridged:
as §2

In a further experiment the test system is SK-MEL-2. The experiment can be described thus: Cytotoxicity against human SK-MEL-2 cells after 48 hrs by SRB assay. The settings on record: SK-MEL-2, 48 h. The method, boiled down: as §1
Another experiment concerns SNB-75. The experiment in a line: Cytotoxicity against human SNB75 cells after 48 hrs by SRB assay. To be noted: SNB-75, 48 h. The method, boiled down: as §1
For a further experiment, the system named is NCI-H460. The experiment in a line: Cytotoxicity against human NCI-H460 cells after 48 hrs by SRB assay. The settings on record: NCI-H460, 48 h. The procedure, abridged:
as §1

Setting [1] is: read-out: LC50 (the source's name).

For the compound `NC(=O)Nc1ccc2ncnc(Nc3ccc(Cl)cc3)c2c1`, the GI50 (commonly the concentration that inhibits growth by half) with OVCAR-3 came to 8.36 µM; in the experiment with UACC-257, 23.5 µM; in the experiment with UACC-62 it was 13.5 µM; with SK-MEL-2 it was 15.1 µM; in the experiment on SNB-75, 3.36 µM; in the experiment with NCI-H460, 22.4 µM. The TGI – broadly, the concentration at which net growth stops – with OVCAR-3 is 69.5 µM; in the experiment with UACC-257 it was 75.2 µM; in the experiment with UACC-62, 32.2 µM; in the experiment with SK-MEL-2, 42.7 µM; in the experiment on SNB-75, 47 µM; with NCI-H460 it was above 100 µM. Besides, the CC50 is above 100 µM in the experiment with OVCAR-3 (setting [1]); above 100 µM with UACC-257 (setting [1]); 77 µM with UACC-62 (setting [1]); above 100 µM in the experiment with SK-MEL-2 (setting [1]); above 100 µM in the experiment with SNB-75 (setting [1]); above 100 µM in the experiment with NCI-H460 (setting [1]).
